Laboratory results taken from ChEMBL document CHEMBL1139875, “Discovery of 4-aminobutyric acid derivatives possessing anticonvulsant and antinociceptive activities: a hybrid pharmacophore approach” (2007).
The source made the active and inactive calls. No cut-off for these calls is given here.

Experiments:
Mus musculus [1] = assay: Anticonvulsant activity in Swiss Albino mouse at 300 mg/kg, ip after 0.5 hr by MES test; format: functional, organism-based; set-up: dose 300 mg/kg
Method in brief: (§1)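 Mice (Swiss, 20-25 g) given i.p. doses of 30, 100 and 300 mg/kg under ADD program protocols, three per group, examined at 0.5 and 4 h in MES, scPTZ, scSTY or scPIC seizure tests. Value is the minimum dose protecting half or more of the mice.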

Mus musculus [2] = assay: Anticonvulsant activity in Swiss Albino mouse at 300 mg/kg, ip after 4 hrs by MES test; format: functional, organism-based; set-up: dose 300 mg/kg; method in brief: as §1
Mus musculus [3] = assay: Anticonvulsant activity in Swiss Albino mouse at 300 mg/kg, ip after 0.5 hr by scPTZ test; format: functional, organism-based; set-up: dose 300 mg/kg; method in brief: as §1
Mus musculus [4] = assay: Anticonvulsant activity in Swiss Albino mouse at 300 mg/kg, ip after 0.5 hr by scSTY test; format: functional, organism-based; set-up: dose 300 mg/kg; method in brief: as §1
Mus musculus [5] = assay: Anticonvulsant activity in Swiss Albino mouse at 300 mg/kg, ip after 4 hrs by scSTY test; format: functional, organism-based; set-up: dose 300 mg/kg; method in brief: as §1
Mus musculus [6] = assay: Anticonvulsant activity in Swiss Albino mouse at 300 mg/kg, ip after 0.5 hr by scPIC test; format: functional, organism-based; set-up: dose 300 mg/kg; method in brief: as §1
Mus musculus [7] = assay: Anticonvulsant activity in Swiss Albino mouse at 300 mg/kg, ip after 4 hrs by scPIC test; format: functional, organism-based; set-up: dose 300 mg/kg; method in brief: as §1
Mus musculus [8] = assay: Neurotoxicity in Swiss Albino mouse at 300 mg/kg, ip after 0.5 hr by rotarod test; format: functional, organism-based; set-up: dose 300 mg/kg
Method in brief: (§2)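 Swiss mice (20-25 g) are trained on an accelerating rotorod (10 rpm, 3.2 cm rod), then injected i.p. at 30, 100 or 300 mg/kg, with three per group. Neurotoxicity means failure to keep equilibrium for at least 1 min in each of three trials, checked at 0.5 and 4 h. The value reported is the minimum dose affecting half or more of the mice.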

Mus musculus [9] = assay: Neurotoxicity in Swiss Albino mouse at 300 mg/kg, ip after 4 hrs by rotarod test; format: functional, organism-based; set-up: dose 300 mg/kg; method in brief: as §2
Mus musculus [10] = assay: Analgesic activity in Swiss Albino mouse assessed as number of acetic acid-induced writhing per 30 min after 100 mg/kg, ip; format: functional; conditions: route intraperitoneal
Method in brief: (§3)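 Mice in groups of six dosed i.p. at 100 mg/kg, controls receiving 30% v/v PEG 400 in water. Writhing induced by i.p. 0.1 mL of 3% v/v acetic acid 1 h after drug. Writhes (abdominal stretch with at least one hind limb extended) counted over 30 min; % inhibition calculated. Mean ± SEM, Student's t test.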

Mus musculus [11] = assay: Analgesic activity in Swiss Albino mouse assessed as inhibition of acetic acid-induced writhing responses at 100 mg/kg, ip; format: functional; conditions: route intraperitoneal; method in brief: as §3
Rattus norvegicus [12] = assay: Anti-dynamic allodynia effect in Sprague-Dawley rat SNL model assessed as latency to paw withdrawal 100 mg/kg, ip after 0.5 hr; format: functional; conditions: route intraperitoneal
Method in brief: (§4)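 Left L5 spinal nerve ligation rats, tested preoperatively and 9 days postoperatively, then given 100 mg/kg i.p. (vehicle 30% v/v PEG 400 in water). After 10 min acclimatization, plantar surface of affected paw stroked mildly with a cotton-bud; paw lift response recorded. n = 4; retested 0.5-2.5 h post-dose.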

Rattus norvegicus [13] = assay: Anti-dynamic allodynia effect in Sprague-Dawley rat SNL model assessed as latency to paw withdrawal 100 mg/kg, ip after 1 hr; format: functional; conditions: route intraperitoneal; method in brief: as §4
Rattus norvegicus [14] = assay: Anti-dynamic allodynia effect in Sprague-Dawley rat SNL model assessed as latency to paw withdrawal 100 mg/kg, ip after 1.5 hrs; format: functional; conditions: route intraperitoneal; method in brief: as §4
Rattus norvegicus [15] = assay: Anti-dynamic allodynia effect in Sprague-Dawley rat SNL model assessed as latency to paw withdrawal 100 mg/kg, ip after 2 hrs; format: functional; conditions: route intraperitoneal; method in brief: as §4
Rattus norvegicus [16] = assay: Anti-dynamic allodynia effect in Sprague-Dawley rat SNL model assessed as latency to paw withdrawal 100 mg/kg, ip after 2.5 hrs; format: functional; conditions: route intraperitoneal; method in brief: as §4
Rattus norvegicus [17] = assay: Anti-cold allodynia effect in Sprague-Dawley rat SNL model assessed as duration of paw withdrawal 100 mg/kg, ip after 0.5 hr; format: functional; conditions: route intraperitoneal
Method in brief: (§5)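 Left L5 spinal nerve ligation under pentobarbital (65 mg/kg i.p.). Allodynic rats dosed i.p. 100 mg/kg, vehicle 30% v/v PEG 400 in water. Acetone (100-200 µL) misted onto midplantar affected paw after 10 min acclimatization; paw withdrawal duration, mean of three samples at least 3 min apart; n = 4 rats.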

Rattus norvegicus [18] = assay: Anti-cold allodynia effect in Sprague-Dawley rat SNL model assessed as duration of paw withdrawal 100 mg/kg, ip after 1 hrs; format: functional; conditions: route intraperitoneal; method in brief: as §5
Rattus norvegicus [19] = assay: Anti-cold allodynia effect in Sprague-Dawley rat SNL model assessed as duration of paw withdrawal 100 mg/kg, ip after 1.5 hrs; format: functional; conditions: route intraperitoneal; method in brief: as §5
Rattus norvegicus [20] = assay: Anti-cold allodynia effect in Sprague-Dawley rat SNL model assessed as duration of paw withdrawal 100 mg/kg, ip after 2 hrs; format: functional; conditions: route intraperitoneal; method in brief: as §5
Rattus norvegicus [21] = assay: Anti-cold allodynia effect in Sprague-Dawley rat SNL model assessed as duration of paw withdrawal 100 mg/kg, ip after 2.5 hrs; format: functional; conditions: route intraperitoneal; method in brief: as §5
Rattus norvegicus [22] = assay: Antihyperalgesic effects in Sprague-Dawley rat CCI model assessed as duration of paw withdrawal at 100 mg/kg, ip after 0.5 hr; format: functional; conditions: route intraperitoneal
Rattus norvegicus [23] = assay: Antihyperalgesic effects in Sprague-Dawley rat CCI model assessed as duration of paw withdrawal at 100 mg/kg, ip after 1 hr; format: functional; conditions: route intraperitoneal
Rattus norvegicus [24] = assay: Antihyperalgesic effects in Sprague-Dawley rat CCI model assessed as duration of paw withdrawal at 100 mg/kg, ip after 1.5 hrs; format: functional; conditions: route intraperitoneal
Rattus norvegicus [25] = assay: Antihyperalgesic effects in Sprague-Dawley rat CCI model assessed as duration of paw withdrawal at 100 mg/kg, ip after 2 hrs; format: functional; conditions: route intraperitoneal
Rattus norvegicus [26] = assay: Antihyperalgesic effects in Sprague-Dawley rat CCI model assessed as duration of paw withdrawal at 100 mg/kg, ip after 2.5 hrs; format: functional; conditions: route intraperitoneal
Rattus norvegicus [27] = assay: Effect on spontaneous pain in Sprague-Dawley rat SNL model assessed as duration of paw withdrawal at 100 mg/kg, ip after 0.5 hr; format: functional; conditions: route intraperitoneal
Method in brief: (§6)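 Rats underwent left L5 spinal nerve ligation (Kim and Chung) under i.p. pentobarbital (65 mg/kg). Spontaneous pain is recorded for 5 min after 10 min acclimatization, as cumulative duration the ipsilateral paw is lifted, excluding locomotor lifts. Dosing is 100 mg/kg i.p. in 30% v/v PEG 400/water, with testing at 0.5–2.5 h. Four rats, mean ± SEM versus predrug, one-way ANOVA with Bonferroni.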

Rattus norvegicus [28] = assay: Effect on spontaneous pain in Sprague-Dawley rat SNL model assessed as duration of paw withdrawal at 100 mg/kg, ip after 1 hr; format: functional; conditions: route intraperitoneal; method in brief: as §6
Rattus norvegicus [29] = assay: Effect on spontaneous pain in Sprague-Dawley rat SNL model assessed as duration of paw withdrawal at 100 mg/kg, ip after 1.5 hrs; format: functional; conditions: route intraperitoneal; method in brief: as §6
Rattus norvegicus [30] = assay: Effect on spontaneous pain in Sprague-Dawley rat SNL model assessed as duration of paw withdrawal at 100 mg/kg, ip after 2 hrs; format: functional; conditions: route intraperitoneal; method in brief: as §6
Rattus norvegicus [31] = assay: Effect on spontaneous pain in Sprague-Dawley rat SNL model assessed as duration of paw withdrawal at 100 mg/kg, ip after 2.5 hrs; format: functional; conditions: route intraperitoneal; method in brief: as §6
Rattus norvegicus [32] = species on record: Rattus norvegicus; assay: Anti-dynamic allodynic effect in Sprague-Dawley rat CCI model assessed as latency to paw withdrawal after 0.5 hr; format: functional
Method in brief: (§7)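 Rats with sciatic nerve chronic constriction injury (pentobarbital 65 mg/kg i.p. anaesthesia), baseline and day 9 testing, then drug per randomization table. After 10 min acclimatization, affected plantar surface stroked mildly with a cotton-bud; paw lift recorded. n = 4; retested 0.5-2.5 h post-dose.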

Rattus norvegicus [33] = species on record: Rattus norvegicus; assay: Anti-dynamic allodynic effect in Sprague-Dawley rat CCI model assessed as latency to paw withdrawal after 1 hr; format: functional; method in brief: as §7
Rattus norvegicus [34] = species on record: Rattus norvegicus; assay: Anti-dynamic allodynic effect in Sprague-Dawley rat CCI model assessed as latency to paw withdrawal after 1.5 hr; format: functional; method in brief: as §7
Rattus norvegicus [35] = species on record: Rattus norvegicus; assay: Anti-dynamic allodynic effect in Sprague-Dawley rat CCI model assessed as latency to paw withdrawal after 2 hr; format: functional; method in brief: as §7
Rattus norvegicus [36] = species on record: Rattus norvegicus; assay: Anti-dynamic allodynic effect in Sprague-Dawley rat CCI model assessed as latency to paw withdrawal after 2.5 hr; format: functional; method in brief: as §7

In the case of `O=C(O)CCCNC(=O)N/N=C(\c1ccccc1)c1ccc(Br)cc1`, the Activity (Mus musculus [1]) was “Active”, the Activity (Mus musculus [2]) was “inactive” and the Activity (Mus musculus [3]) was “inactive”. For the same molecule, the Activity (Mus musculus [4]) was “Active”, the Activity (Mus musculus [5]) was “Active” and the Activity (Mus musculus [6]) was “inactive”. For the same molecule, the Activity (Mus musculus [7]) was “inactive”, the Activity (Mus musculus [8]) was “inactive” and the Activity (Mus musculus [9]) was “inactive”. It also gave an Activity (Mus musculus [10]) of 21, an inhibition in vivo at 100 mg/kg (Mus musculus [11]) of 89% and an Activity (Rattus norvegicus [12]) of 9.8 s. The Activity (Rattus norvegicus [13]) was 10.6 s, the Activity (Rattus norvegicus [14]) was 10.8 s and the Activity (Rattus norvegicus [15]) was 10.3 s. For the same molecule, the Activity (Rattus norvegicus [16]) was 10.23 s, the Activity (Rattus norvegicus [17]) was 19.1 s and the Activity (Rattus norvegicus [18]) was 23.8 s. The Activity (Rattus norvegicus [19]) was 11.8 s, the Activity (Rattus norvegicus [20]) was 10.8 s and the Activity (Rattus norvegicus [21]) was 10.2 s. The Activity (Rattus norvegicus [22]) was 20.5 s, the Activity (Rattus norvegicus [23]) was 8.5 s and the Activity (Rattus norvegicus [24]) was 5.1 s. The Activity (Rattus norvegicus [25]) was 7.3 s, the Activity (Rattus norvegicus [26]) was 5.6 s and the Activity (Rattus norvegicus [27]) was 25.1 s. For the same molecule, the Activity (Rattus norvegicus [28]) was 28.5 s, the Activity (Rattus norvegicus [29]) was 23.1 s and the Activity (Rattus norvegicus [30]) was 10.1 s. It also gave an Activity (Rattus norvegicus [31]) of 8.7 s, an Activity (Rattus norvegicus [32]) of 11.4 s and an Activity (Rattus norvegicus [33]) of 10.3 s. The Activity (Rattus norvegicus [34]) was 10.6 s, the Activity (Rattus norvegicus [35]) was 10.9 s and the Activity (Rattus norvegicus [36]) was 11.3 s.
